Source: ChEMBL document CHEMBL1681713, “Lead detoxification activities and ADMET hepatotoxicities of a class of novel 5-(1-carbonyl-L-amino-acid)-2,2-dimethyl-[1,3]dithiolane-4-carboxylic acids” (Bioorg Med Chem Lett, 2011)

Key:
[1] = tested on: Kidney; test: Toxicity in mouse assessed as effect on zinc level in kidney per gram of organ at 0.4 mmol/kg, ip qd for 5 days; assay type: organism-based; settings: in vivo, 120 h
[2] = Apparent permeability from apical to basolateral side of human Caco2 cells at 4 mM up to 120 mins by HPLC analysis; assay type: ADME, cell-based; settings: Caco-2
Method in brief: (§1)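 Permeability measured across Caco-2 cell monolayers.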

[3] = tested on: Liver; test: Detoxification activity against lead-induced toxicity in mouse assessed as reduction lead level in liver per gram of organ at 0.4 mmol/kg, ip qd for 5 days measured 24 hrs last post dose by synchrotron X-ray fluorescence analysis; assay type: functional
Method in brief: (§2)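 Lead-loaded mice were given normal saline vehicle (negative control) or test agent at 0.2, 0.4 or 0.6 mmol/kg. Lead was measured in liver, kidney, left femur and brain and reported as mean ± SD µg Pb/g organ against the NS group.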

[4] = Detoxification activity against lead-induced toxicity in mouse assessed as reduction lead level in feces at 0.4 mmol/kg, ip qd for 5 days measured 24 hrs last post dose by synchrotron X-ray fluorescence analysis; assay type: functional
Method in brief: (§3)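 Lead-loaded mice were given normal saline vehicle, DL-penicillamine or NaDMS (positive controls), or test agent, each at 0.4 mmol/kg; n = 12 per group. Lead was measured in feces and urine and reported as mean ± SD µg Pb/g excrement against the NS group.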

[5] = Detoxification activity against lead-induced toxicity in mouse assessed as reduction lead level in urine at 0.4 mmol/kg, ip qd for 5 days measured 24 hrs last post dose by synchrotron X-ray fluorescence analysis; assay type: functional; method in brief: as §3
[6] = tested on: Brain; test: Toxicity in mouse assessed as effect on zinc level in brain per gram of organ at 0.4 mmol/kg, ip qd for 5 days; assay type: organism-based; settings: in vivo, 120 h
[7] = tested on: Liver; test: Toxicity in mouse assessed as effect on iron level in liver per gram of organ at 0.4 mmol/kg, ip qd for 5 days; assay type: organism-based; settings: in vivo, 120 h
[8] = tested on: Mus musculus; test: Toxicity in mouse assessed as change in bodyweight at 0.4 mmol/kg, ip qd for 5 days; assay type: organism-based; settings: in vivo, 120 h
Method in brief: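 Lead-loaded mice were given normal saline vehicle or test agent at 0.4 mmol/kg. Body weights were recorded and compared with the NS group to assess growth.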

[9] = tested on: Kidney; test: Toxicity in mouse assessed as effect on manganese level in kidney per gram of organ at 0.4 mmol/kg, ip qd for 5 days; assay type: organism-based; settings: in vivo, 120 h
[10] = tested on: Kidney; test: Toxicity in mouse assessed as effect on copper level in kidney per gram of organ at 0.4 mmol/kg, ip qd for 5 days; assay type: organism-based; settings: in vivo, 120 h
[11] = tested on: Liver; test: Toxicity in mouse assessed as effect on copper level in liver per gram of organ at 0.4 mmol/kg, ip qd for 5 days; assay type: organism-based; settings: in vivo, 120 h
[12] = tested on: Kidney; test: Toxicity in mouse assessed as effect on iron level in kidney per gram of organ at 0.4 mmol/kg, ip qd for 5 days; assay type: organism-based; settings: in vivo, 120 h
[13] = Apparent permeability from basolateral to apical side of human Caco2 cells at 4 mM up to 120 mins by HPLC analysis; assay type: ADME, cell-based; settings: Caco-2; method in brief: as §1
[14] = tested on: Brain; test: Toxicity in mouse assessed as effect on manganese level in brain per gram of organ at 0.4 mmol/kg, ip qd for 5 days; assay type: organism-based; settings: in vivo, 120 h
[15] = tested on: Caco-2; test: Efflux ratio of permeability […] in human Caco2 cells at 4 mM up to 120 mins by HPLC analysis; assay type: ADME, cell-based; settings: caco-2, 2 h, 4000 µM; method in brief: as §1
[16] = tested on: Brain; test: Toxicity in mouse assessed as effect on iron level in brain per gram of organ at 0.4 mmol/kg, ip qd for 5 days; assay type: organism-based; settings: in vivo, 120 h
[17] = tested on: Liver; test: Toxicity in mouse assessed as effect on manganese level in liver per gram of organ at 0.4 mmol/kg, ip qd for 5 days; assay type: organism-based; settings: in vivo, 120 h
[18] = tested on: Kidney; test: Detoxification activity against lead-induced toxicity in mouse assessed as reduction lead level in kidney per gram of organ at 0.4 mmol/kg, ip qd for 5 days measured 24 hrs last post dose by synchrotron X-ray fluorescence analysis; assay type: functional; method in brief: as §2
[19] = tested on: Liver; test: Toxicity in mouse assessed as effect on calcium level in liver per gram of organ at 0.4 mmol/kg, ip qd for 5 days; assay type: organism-based; settings: in vivo, 120 h
[20] = tested on: Liver; test: Toxicity in mouse assessed as effect on zinc level in liver per gram of organ at 0.4 mmol/kg, ip qd for 5 days; assay type: organism-based; settings: in vivo, 120 h
[21] = tested on: Kidney; test: Toxicity in mouse assessed as effect on calcium level in kidney per gram of organ at 0.4 mmol/kg, ip qd for 5 days; assay type: organism-based; settings: in vivo, 120 h
[22] = tested on: Brain; test: Toxicity in mouse assessed as effect on calcium level in brain per gram of organ at 0.4 mmol/kg, ip qd for 5 days; assay type: organism-based; settings: in vivo, 120 h
[23] = tested on: Brain; test: Toxicity in mouse assessed as effect on copper level in brain per gram of organ at 0.4 mmol/kg, ip qd for 5 days; assay type: organism-based; settings: in vivo, 120 h
[24] = tested on: Brain; test: Detoxification activity against lead-induced toxicity in mouse assessed as reduction lead level in brain per gram of organ at 0.4 mmol/kg, ip qd for 5 days measured 24 hrs last post dose by synchrotron X-ray fluorescence analysis; assay type: functional; method in brief: as §2
[25] = tested on: Femur; test: Detoxification activity against lead-induced toxicity in mouse assessed as reduction lead level in femurs per gram of organ at 0.4 mmol/kg, ip qd for 5 days measured 24 hrs last post dose by synchrotron X-ray fluorescence analysis; assay type: functional; method in brief: as §2

## CC1(C)SC(C(=O)O)C(C(=O)N[C@@H](CC(N)=O)C(=O)O)S1 (stereo not given in full)
[1]
  Activity: 28.13 µg/g
[2]
  Papp A→B at 2 h, 4000 µM: 16.6 ×10⁻⁶ cm/s
[3]
  Activity: 3.99 µg/g
[4]
  Activity: 4.71 µg/g
[5]
  Activity: 2.12 µg/g
[6]
  Activity: 34.95 µg/g
[7]
  Activity: 153.07 µg/g
[8]
  Activity: 31.3 g
[9]
  Activity: 1.42 µg/g
[10]
  Activity: 3.72 µg/g
[11]
  Activity: 3.74 µg/g
[12]
  Activity: 94.84 µg/g
[13]
  Papp B→A at 2 h, 4000 µM: 5.15 ×10⁻⁶ cm/s
[14]
  Activity: 0.69 µg/g
[15]
  Ratio: 3.23
[16]
  Activity: 57.5 µg/g
[17]
  Activity: 1.38 µg/g
[18]
  Activity: 7.06 µg/g
[19]
  Activity: 60.41 µg/g
[20]
  Activity: 37.92 µg/g
[21]
  Activity: 76.36 µg/g
[22]
  Activity: 71.3 µg/g
[23]
  Activity: 2.58 µg/g
[24]
  Activity: 0.58 µg/g
[25]
  Activity: 16.62 µg/g

## CSCC[C@H](NC(=O)C1SC(C)(C)SC1C(=O)O)C(=O)O (stereo not given in full)
[1]
  Activity: 27.79 µg/g
[2]
  Papp A→B at 2 h, 4000 µM: 15.7 ×10⁻⁶ cm/s
[3]
  Activity: 3.51 µg/g
[4]
  Activity: 4.35 µg/g
[5]
  Activity: 2.26 µg/g
[6]
  Activity: 33.66 µg/g
[7]
  Activity: 153.33 µg/g
[8]
  Activity: 30 g
[9]
  Activity: 1.37 µg/g
[10]
  Activity: 3.65 µg/g
[11]
  Activity: 3.59 µg/g
[12]
  Activity: 93.88 µg/g
[13]
  Papp B→A at 2 h, 4000 µM: 5.05 ×10⁻⁶ cm/s
[14]
  Activity: 0.73 µg/g
[15]
  Ratio: 3.11
[16]
  Activity: 56.6 µg/g
[17]
  Activity: 1.39 µg/g
[18]
  Activity: 6.36 µg/g
[19]
  Activity: 59.64 µg/g
[20]
  Activity: 36.78 µg/g
[21]
  Activity: 77.39 µg/g
[22]
  Activity: 70.51 µg/g
[23]
  Activity: 2.41 µg/g
[24]
  Activity: 0.91 µg/g
[25]
  Activity: 13.71 µg/g

## CC1(C)SC(C(=O)O)C(C(=O)O)S1 (stereo not given)
[1]
  Activity: 28 µg/g
[2]
  Papp A→B at 2 h, 4000 µM: 13.7 ×10⁻⁶ cm/s
[3]
  Activity: 4.02 µg/g
[4]
  Activity: 4.57 µg/g
[5]
  Activity: 1.93 µg/g
[6]
  Activity: 34.54 µg/g
[7]
  Activity: 152.9 µg/g
[8]
  Activity: 29 g
[9]
  Activity: 1.3 µg/g
[10]
  Activity: 3.4 µg/g
[11]
  Activity: 3.61 µg/g
[12]
  Activity: 95.1 µg/g
[13]
  Papp B→A at 2 h, 4000 µM: 4.68 ×10⁻⁶ cm/s
[14]
  Activity: 0.7 µg/g
[15]
  Ratio: 2.91
[16]
  Activity: 56.6 µg/g
[17]
  Activity: 1.36 µg/g
[18]
  Activity: 7.12 µg/g
[19]
  Activity: 58.87 µg/g
[20]
  Activity: 36.66 µg/g
[21]
  Activity: 75.94 µg/g
[22]
  Activity: 71.33 µg/g
[23]
  Activity: 2.42 µg/g
[24]
  Activity: 1.42 µg/g
[25]
  Activity: 15.47 µg/g

## CC[C@H](C)[C@H](NC(=O)C1SC(C)(C)SC1C(=O)O)C(=O)O (stereo not given in full)
[1]
  Activity: 27.41 µg/g
[2]
  Papp A→B at 2 h, 4000 µM: 14.2 ×10⁻⁶ cm/s
[3]
  Activity: 5 µg/g
[4]
  Activity: 4.1 µg/g
[5]
  Activity: 2.42 µg/g
[6]
  Activity: 33 µg/g
[7]
  Activity: 152.94 µg/g
[8]
  Activity: 30.6 g
[9]
  Activity: 1.44 µg/g
[10]
  Activity: 3.54 µg/g
[11]
  Activity: 3.73 µg/g
[12]
  Activity: 92.98 µg/g
[13]
  Papp B→A at 2 h, 4000 µM: 4.91 ×10⁻⁶ cm/s
[14]
  Activity: 0.75 µg/g
[15]
  Ratio: 2.9
[16]
  Activity: 56.49 µg/g
[17]
  Activity: 1.34 µg/g
[18]
  Activity: 6.49 µg/g
[19]
  Activity: 59.96 µg/g
[20]
  Activity: 36.79 µg/g
[21]
  Activity: 75.99 µg/g
[22]
  Activity: 69 µg/g
[23]
  Activity: 2.48 µg/g
[24]
  Activity: 1.42 µg/g
[25]
  Activity: 14.32 µg/g
